Shown are actives, neighbours in structure and some others; about 9.6% of the full set was active somewhere.
bCat KO growth – primary screen for growth suppressors in beta-catenin knockout HCT116 cells (colon tumor, human); HCT116 beta-catenin knockout viability, CellTiter-Glo, 60 h; active compounds read low; viability, % at 10 µM; 140,000 tested, 1.5% active;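 active means viability at or under a set limit, the compound median less 4 SD, cut at about 6% in these data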;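 further: 0% = Hyamine 1622 control at 20 µM and 100% = untreated cell control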
PMI act satM6P – human PMI activators, high substrate, primary screen, biochemical, fluorescence intensity, near-saturating mannose 6-phosphate; Mannose-6-phosphate isomerase (Homo sapiens), P34949; coupled PMI enzyme assay, resazurin fluorescence, 20 min; active compounds read high; 1 = untreated enzyme, 0 = substrate-free blank; activation factor at 20 µM; 190,000 tested, 0.34% active; AID 1216, 2008;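 active means activation factor of 2 or more at 20 µM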
Target sequence (P34949 whole entry, looked up): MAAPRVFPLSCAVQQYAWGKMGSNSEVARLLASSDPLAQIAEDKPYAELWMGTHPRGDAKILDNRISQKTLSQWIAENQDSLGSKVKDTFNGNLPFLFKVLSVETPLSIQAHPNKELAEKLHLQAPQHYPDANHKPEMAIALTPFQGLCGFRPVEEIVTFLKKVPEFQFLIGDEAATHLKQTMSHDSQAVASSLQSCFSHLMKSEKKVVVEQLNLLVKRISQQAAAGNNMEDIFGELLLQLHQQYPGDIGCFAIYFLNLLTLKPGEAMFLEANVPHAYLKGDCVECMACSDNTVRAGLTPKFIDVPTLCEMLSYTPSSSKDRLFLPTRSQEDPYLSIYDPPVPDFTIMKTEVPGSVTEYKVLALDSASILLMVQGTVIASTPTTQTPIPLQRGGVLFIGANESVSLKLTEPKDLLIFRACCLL
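Technique: Diaphorase-driven resazurin-to-resorufin fluorescence, excitation 544, emission 590 nm | Assay system: Human PMI in coupled enzyme assay | Times: Enzyme reaction with compound 20 min at room temperature | Medium: HEPES-buffered pH 7.4 with magnesium and detergent | Reagent: Mannose-6-phosphate 1.0 mM (near-saturating) plus 0.22 mM NADP+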
PTEN del growth – growth suppression of PTEN-null HCT116, primary screen, cell-based, CellTiter-Glo; HCT116 PTEN-null viability, 60 h; active compounds read low; 140,000 tested, 1.2% active; viability, % at 10 µM;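 active means viability at or below a set limit, 4 SD under the median of all tested compounds, cut at about 3.7% in these data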;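 further: PTEN knockout HCT116 line with beta catenin targeted HCT116 as companion control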
L major viab – Leishmania major promastigote growth inhibition, primary screen | Leishmania major promastigotes, resazurin fluorescence viability | AID 1063, 2008 | 200,000 tested, 9% active | inhibition, % at 10 µM; in the data active means inhibition above about 50%;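 further: promastigotes grown with compound for 44 hours at 28 °C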
PMI activator – activators of human PMI, primary screen, biochemical, fluorescence intensity, near-Km mannose 6-phosphate; activation factor at 20 µM; 190,000 tested, 0.005% active; AID 1214, 2008; purified human PMI, coupled resazurin fluorescence, 20 min; active compounds read high; 1 = vehicle control, 0 substrate-free wells; Mannose-6-phosphate isomerase (Homo sapiens), P34949;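 active means activation factor of 2 or more at 20 µM, relative to plate controls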
* = called active by the depositor; . = not tested or not shown.

SMILES	bCat KO growth	PMI act satM6P	PTEN del growth	L major viab	PMI activator
CC(=O)Nc1ccc2nc(-c3ccccn3)[nH]c2c1	95	0.7	90	7	0.8
COc1ccc(C2c3ccc4ccccc4c3Oc3ncn(CCN4CCOCC4)c(=N)c32)cc1 (configuration not stated)	2.1*	1	1.8*	100*	1.1
O=C(CSc1n[nH]c(-c2ccccc2)n1)NCc1cccc(C(=O)O)c1	.	1.1	.	-10	1
COC(=O)N/N=C/c1ccc([N+](=O)[O-])o1	67	1.1	71	99*	1.2
C/C(=C1/C(=O)N(c2ccc([N+](=O)[O-])cc2)N=C1c1ccccc1)N(C)C	3.3*	1	2.2*	-7	1
COc1ccc2nc(/N=C(\N)NC(=O)C(C)(C)C)nc(C)c2c1	59	0.9	62	51*	0.9
CC1CCCC(C)N1/N=C/C=C/c1ccccc1[N+](=O)[O-] (configuration not stated)	.	0.8	.	10	1
COc1ccc(S(=O)(=O)N2CCCC(C(=O)Nc3cccc(C(C)=O)c3)C2)cc1 (configuration not stated)	77	0.9	69	58*	0.9
COCCCNCC#CCOc1ccc(OC)cc1	.	1	.	32	0.9
OC1(c2cccc(C(F)(F)F)c2)CCNCC1	89	0.9	117	60*	0.9
Cc1c(C(=O)NCCCN2CCOCC2)sc2nc(-c3ccc(F)cc3)cn12	89	1	86	79*	1
Nc1nnnn1NCc1cccc(OCc2ccccc2)c1	82	1	95	1	1
COc1cccc(-c2nc(-c3ccc4c(c3)-c3ccccc3S4(=O)=O)c(-c3ccccc3)[nH]2)c1OC	91	1.1	94	57*	1
CCc1ccc(CN2CCN(C(=O)c3cccc(OC)c3OC)CC2)cc1	31	1.2	35	-4	1.2
O=[N+]([O-])c1ccc(N/N=C2/CCCCC2c2ccccn2)cc1 (configuration not stated)	93	1.1	92	98*	1
COc1ccc(C(=O)Nc2cccc([N+](=O)[O-])c2)cc1Br	.	.	.	-3	.
S=C(NCC1COc2ccccc2O1)Nc1ccccc1 (configuration not stated)	.	1	.	3	0.9
CCOC(=O)c1sc(NC(=O)Nc2cccc(Cl)c2)cc1C	3.6*	0.8	2.4*	25	0.8
CCOC(=O)c1sc(NC(=O)CSc2n[nH]c(-c3ccncc3)n2)c(C#N)c1C	98	1.3	107	6	1
CC(=O)Nc1ccc(NC(=S)NC(=O)c2ccc([N+](=O)[O-])cc2)cc1	87	1	87	63*	1.1
O=C1C(c2c(O)[nH]c3ccccc23)=Nc2ccccc21	.	1	.	.	1
O=C(c1nc2ccccn2c1CNCCCn1nnc2ccccc21)N1CCOCC1	.	0.9	.	1	0.9
Cc1oc(C)c2c(=O)ccc3c(c12)OC(N)=C(C#N)C3c1ccc(F)cc1 (configuration not stated)	115	0.6	97	60*	1
COc1ccccc1N1CCN(C(=S)Nc2ccc(S(=O)(=O)N3CCOCC3)cc2)CC1	.	1	.	71*	0.9
CCN(CC)CC#CCOC(c1ccccc1)c1ccccc1	.	1.1	.	98*	1.2
SMILES	bCat KO growth	PMI act satM6P	PTEN del growth	L major viab	PMI activator
C=CCN1C=C/C(=C\C=C(C#N)C#N)c2ccccc21	84	0.6	86	70*	0.7
COc1ccc([N+](=O)[O-])cc1NC(=O)C(C)N(C)Cc1ccc(Br)cc1 (configuration not stated)	75	1.1	67	57*	0.9
COc1ccc(NC(=O)CSc2ccc3c4c(cccc24)C(=O)c2ccccc2-3)cc1	6	1.2	3.4*	-2	1.1
C=C(C)COc1ccc2c(C)c(CC(=O)OC)c(=O)oc2c1C	13	1	48	58*	0.9
Cc1ccc(NS(=O)(=O)c2ccc(OCC(=O)NCC3CCCO3)cc2)cc1 (configuration not stated)	.	1	.	0	1
C#CCOCCOCCOCCNc1nc(N2CCN(C(=O)C(Cc3ccc(O)cc3)n3cc(C(N)CC(C)C)nn3)CC2)nc(N2CCN(C(=O)C(Cc3cc4ccccc4[nH]3)n3cc(C(N)Cc4ccc(O)cc4)nn3)CC2)n1 (configuration not stated)	.	1.2	.	-4	1.2
Cn1c(NCCCN2CCOCC2)nc2c1c(=O)n(Cc1ccc(Cl)cc1Cl)c(=O)n2C	57	1	57	90*	1
CCn1ncc(CN2CCCC(CNC(=O)c3ccc(F)cc3)C2)c1C (configuration not stated)	.	.	.	-1	.

Screens: PubChem BioAssay, several laboratories
